The results in this text go back to ChEMBL document CHEMBL1165977, “Novel analogues of Istaroxime, a potent inhibitor of Na(+),K(+)-ATPase: Synthesis, structure-activity relationship and 3D-quantitative structure-activity relationship of derivatives at position 6 on the androstane scaffold” (Bioorg Med Chem, 2010).

pIC50: −log10 of the molar value.

The test can be described thus: Inhibition of dog kidney Na+K+-ATPase assessed as hydrolysis of [32P]ATP. Details: species or system Canis lupus familiaris. The procedure, abridged: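 Dog kidney Na+,K+-ATPase, isolated and purified by the Jørgensen method. Enzyme activity was read as % hydrolysis of 32P-ATP with versus without test compound. IC50 was obtained by nonlinear least-squares curve fitting, as the mean of two or three experiments.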
As a reminder, the pIC50 is −log10 of the IC50, conventionally taken in molar units. As for `C[C@]12CC/C(=N\OCCN)C[C@@H]1[C@H](O[N+](=O)[O-])C[C@@H]1[C@@H]2CC[C@]2(C)C(=O)CC[C@@H]12`, the negative-log IC50 (pIC50) was 5.54.

In the case of `CNCCCO/N=C1\CC[C@@]2(C)[C@H](C1)[C@@H](COC)C[C@@H]1[C@@H]2CC[C@]2(C)C(=O)CC[C@@H]12`, the pIC50 was 5.70.

On to `C=CCO/N=C1\C[C@@H]2[C@H](CC[C@]3(C)C(=O)CC[C@@H]23)[C@@]2(C)CC/C(=N\OCCN)C[C@H]12`, for which the pIC50 is 4.37.

For the compound `COC(=O)/C=C1\C[C@@H]2[C@H](CC[C@]3(C)C(=O)CC[C@@H]23)[C@@]2(C)CC/C(=N\OCCN)C[C@H]12`, the negative logarithm of the IC50 (pIC50) was 4.19.

In the case of `COC[C@@H]1C[C@@H]2[C@H](CC[C@]3(C)C(=O)CC[C@@H]23)[C@@]2(C)CC/C(=N\OCCN)C[C@H]12`, the negative logarithm of the IC50 (pIC50) is 5.52.

In the case of `COC[C@H]1C[C@@H]2[C@H](CC[C@]3(C)C(=O)CC[C@@H]23)[C@@]2(C)CC/C(=N\OCCN)C[C@H]12`, the pIC50 was 6.30.

On to `C[C@]12CC/C(=N\OCCN)C[C@@H]1[C@@]1(CO1)C[C@@H]1[C@@H]2CC[C@]2(C)C(=O)CC[C@@H]12`, for which the negative-log IC50 (pIC50) is 6.04.

For `CO/N=C1\C[C@@H]2[C@H](CC[C@]3(C)C(=O)CC[C@@H]23)[C@@]2(C)CC/C(=N\O[C@@H]3CCNC3)C[C@H]12`, the pIC50 was 7.74.

`C[C@]12CC/C(=N\OCCN)C[C@@H]1[C@]1(CO1)C[C@@H]1[C@@H]2CC[C@]2(C)C(=O)CC[C@@H]12`: the pIC50 was 6.06.

Turning to `C[C@]12CC/C(=N\O[C@@H]3CCNC3)C[C@@H]1[C@@H](CO)C[C@@H]1[C@@H]2CC[C@]2(C)C(=O)CC[C@@H]12`, the negative-log IC50 (pIC50) was 7.59.

Consider `CNCCCO/N=C1\CC[C@@]2(C)[C@H](C1)C1(CC1)C[C@@H]1[C@@H]2CC[C@]2(C)C(=O)CC[C@@H]12`, for which the negative-log IC50 (pIC50) is 5.89.

Consider `CNCCCO/N=C1\CC[C@@]2(C)[C@H](C1)C(=O)C[C@@H]1[C@@H]2CC[C@]2(C)C(=O)CC[C@@H]12`, for which the negative-log IC50 (pIC50) is 6.60.

For `C=C1C[C@@H]2[C@H](CC[C@]3(C)C(=O)CC[C@@H]23)[C@@]2(C)CC/C(=N\OCCCNC)C[C@H]12`, the pIC50 is 6.24.

With `C[C@]12CC/C(=N\OCCN)C[C@@H]1[C@@H](C#N)C[C@@H]1[C@@H]2CC[C@]2(C)C(=O)CC[C@@H]12`, the negative logarithm of the IC50 (pIC50) is 5.96.

As for `COC(=O)[C@H]1C[C@@H]2[C@H](CC[C@]3(C)C(=O)CC[C@@H]23)[C@@]2(C)CC/C(=N\OCCN)C[C@H]12`, the pIC50 was 6.39.

In the case of `C[C@]12CC/C(=N\OCCN)C[C@@H]1[C@@H](C(N)=O)C[C@@H]1[C@@H]2CC[C@]2(C)C(=O)CC[C@@H]12`, the pIC50 is 6.20.

As to `C#C[C@H]1C[C@@H]2[C@H](CC[C@]3(C)C(=O)CC[C@@H]23)[C@@]2(C)CC/C(=N\OCCCNC)C[C@H]12`, the pIC50 is 5.92.

For the compound `CNCCCO/N=C1\CC[C@@]2(C)[C@H](C1)[C@@H](C(N)=O)C[C@@H]1[C@@H]2CC[C@]2(C)C(=O)CC[C@@H]12`, the negative logarithm of the IC50 (pIC50) was 5.72.

In the case of `CNCCCO/N=C1\CC[C@@]2(C)[C@H](C1)[C@@H](C(=O)OC)C[C@@H]1[C@@H]2CC[C@]2(C)C(=O)CC[C@@H]12`, the pIC50 was 5.40.

For the compound `CO[C@@H]1C[C@@H]2[C@H](CC[C@]3(C)C(=O)CC[C@@H]23)[C@@]2(C)CC/C(=N\OCCN)C[C@H]12`, the pIC50 is 5.82.

Take `C[C@]12CC/C(=N\OCCN)C[C@@H]1[C@@H](O)C[C@@H]1[C@@H]2CC[C@]2(C)C(=O)CC[C@@H]12`: the negative-log IC50 (pIC50) is 6.28.

As for `C[C@]12CC/C(=N\OCCN)C[C@@H]1[C@H](O)C[C@@H]1[C@@H]2CC[C@]2(C)C(=O)CC[C@@H]12`, the pIC50 is 5.68.

Take `C=C1C[C@@H]2[C@H](CC[C@]3(C)C(=O)CC[C@@H]23)[C@@]2(C)CC/C(=N\OCCN)C[C@H]12`: the pIC50 is 7.38.

Take `C[C@]12CC/C(=N\OCCN)C[C@@H]1[C@@H](C(=O)O)C[C@@H]1[C@@H]2CC[C@]2(C)C(=O)CC[C@@H]12`: the negative logarithm of the IC50 (pIC50) was 4.80.

As for `C[C@]12CC/C(=N\OCCN)C[C@@H]1C(=C(F)F)C[C@@H]1[C@@H]2CC[C@]2(C)C(=O)CC[C@@H]12`, the pIC50 was 6.72.

As to `C/C=C1\C[C@@H]2[C@H](CC[C@]3(C)C(=O)CC[C@@H]23)[C@@]2(C)CC/C(=N\OCCN)C[C@H]12`, the pIC50 was 5.96.

As for `C[C@]12CC/C(=N\OCCN)C[C@@H]1C1(CC1)C[C@@H]1[C@@H]2CC[C@]2(C)C(=O)CC[C@@H]12`, the pIC50 was 6.07.

Turning to `C=C[C@H]1C[C@@H]2[C@H](CC[C@]3(C)C(=O)CC[C@@H]23)[C@@]2(C)CC/C(=N\OCCN)C[C@H]12`, the negative logarithm of the IC50 (pIC50) was 6.28.

As to `C[C@@H]1C[C@@H]2[C@H](CC[C@]3(C)C(=O)CC[C@@H]23)[C@@]2(C)CC/C(=N\OCCN)C[C@H]12`, the pIC50 was 5.22.

As for `CCO/N=C1\C[C@@H]2[C@H](CC[C@]3(C)C(=O)CC[C@@H]23)[C@@]2(C)CC/C(=N\OCCN)C[C@H]12`, the pIC50 was 5.77.

Take `C[C@]12CC/C(=N\O[C@@H]3CCNC3)C[C@@H]1[C@@H](O[N+](=O)[O-])C[C@@H]1[C@@H]2CC[C@]2(C)C(=O)CC[C@@H]12`: the negative-log IC50 (pIC50) is 6.42.

In the case of `C[C@]12CC/C(=N\OCCN)C[C@@H]1/C(=C/C#N)C[C@@H]1[C@@H]2CC[C@]2(C)C(=O)CC[C@@H]12`, the negative-log IC50 (pIC50) was 5.77.

`C[C@H]1C[C@@H]2[C@H](CC[C@]3(C)C(=O)CC[C@@H]23)[C@@]2(C)CC/C(=N\O[C@@H]3CCNC3)C[C@H]12`: the pIC50 is 6.47.

As to `C[C@]12CC/C(=N\OCCN)C[C@@H]1[C@H](CO)C[C@@H]1[C@@H]2CC[C@]2(C)C(=O)CC[C@@H]12`, the negative-log IC50 (pIC50) was 5.80.

For the compound `CC(=O)N[C@H]1C[C@@H]2[C@H](CC[C@]3(C)C(=O)CC[C@@H]23)[C@@]2(C)CC/C(=N\OCCN)C[C@H]12`, the negative-log IC50 (pIC50) is 4.35.

As to `C=C1C[C@@H]2[C@H](CC[C@]3(C)C(=O)CC[C@@H]23)[C@@]2(C)CC/C(=N\O[C@@H]3CCNC3)C[C@H]12`, the pIC50 is 7.34.

Take `C[C@]12CC/C(=N\OCCN)C[C@@H]1/C(=C/CO)C[C@@H]1[C@@H]2CC[C@]2(C)C(=O)CC[C@@H]12`: the pIC50 is 6.11.

As to `C[C@]12CC/C(=N\O[C@@H]3CCNC3)C[C@@H]1C1(CC1)C[C@@H]1[C@@H]2CC[C@]2(C)C(=O)CC[C@@H]12`, the negative logarithm of the IC50 (pIC50) is 6.66.

Turning to `CNCCCO/N=C1\CC[C@@]2(C)[C@H](C1)/C(=N/OC)C[C@@H]1[C@@H]2CC[C@]2(C)C(=O)CC[C@@H]12`, the negative-log IC50 (pIC50) was 6.48.

Regarding `CCO[C@H]1C[C@@H]2[C@H](CC[C@]3(C)C(=O)CC[C@@H]23)[C@@]2(C)CC/C(=N\OCCN)C[C@H]12`, the pIC50 was 5.51.

As for `C[C@]12CC/C(=N\O[C@@H]3CCNC3)C[C@@H]1C(=O)C[C@@H]1[C@@H]2CC[C@]2(C)C(=O)CC[C@@H]12`, the pIC50 is 7.59.
